Test results from ChEMBL document CHEMBL1777716, “Identification and optimisation of novel sulfonamide, selective vasopressin V1B receptor antagonists” (Bioorg Med Chem Lett, 2011).
≈ marks a conversion by molar mass, not a printed value. Calls of active or inactive are those of the source. No cut-off for these calls is given here. Non-standard residues stand in square brackets, D forms with d. Residues, ends and D or L forms follow the SMILES beside them. *: point of attachment. 2Nal = N[C@@H](Cc1ccc2ccccc2c1)C(=O)O; Mtr = COc1cc(C)c(S(=O)(=O)*)c(C)c1C; Piperidide = C1CCN(*)CC1

Key:
Vasopressin V1b receptor [1] = target: T1, Vasopressin V1b receptor (Homo sapiens, UniProt P47901); test: Displacement of [3H]-AVP from human vasopressin V1B receptor expressed in CHO cells; type: cell-based
T1 sequence (P47901 whole entry): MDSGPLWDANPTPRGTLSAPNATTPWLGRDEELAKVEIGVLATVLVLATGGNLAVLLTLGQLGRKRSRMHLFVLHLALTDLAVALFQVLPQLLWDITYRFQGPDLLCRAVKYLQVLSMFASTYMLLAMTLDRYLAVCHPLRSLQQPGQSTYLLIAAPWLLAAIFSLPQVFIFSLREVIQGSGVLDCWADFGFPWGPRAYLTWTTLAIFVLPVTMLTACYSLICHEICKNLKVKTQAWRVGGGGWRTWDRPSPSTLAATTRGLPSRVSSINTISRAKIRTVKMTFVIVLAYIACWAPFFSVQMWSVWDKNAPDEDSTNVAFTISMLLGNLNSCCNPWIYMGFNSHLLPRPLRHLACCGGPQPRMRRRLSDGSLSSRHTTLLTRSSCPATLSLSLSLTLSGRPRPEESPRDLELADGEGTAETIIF
How it was run: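 Whole-cell binding in CHO cells expressing human receptor, [³H]AVP tracer, increasing compound concentrations; nonspecific binding with 10 µM lysine vasopressin. Affinity (Ki) from non-linear regression of specific binding versus concentration; mean of at least 2 independent experiments run in duplicate.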

[2] = target: 5-hydroxytryptamine receptor 6 (Homo sapiens) (UniProt P50406); test: Binding affinity to 5HT6 receptor
Oxytocin receptor = target: T2, Oxytocin receptor (Homo sapiens, UniProt P30559); test: Displacement of [3H]oxytocin from human oxytocin receptor expressed in CHO cells; type: cell-based
T2 sequence (P30559 whole entry): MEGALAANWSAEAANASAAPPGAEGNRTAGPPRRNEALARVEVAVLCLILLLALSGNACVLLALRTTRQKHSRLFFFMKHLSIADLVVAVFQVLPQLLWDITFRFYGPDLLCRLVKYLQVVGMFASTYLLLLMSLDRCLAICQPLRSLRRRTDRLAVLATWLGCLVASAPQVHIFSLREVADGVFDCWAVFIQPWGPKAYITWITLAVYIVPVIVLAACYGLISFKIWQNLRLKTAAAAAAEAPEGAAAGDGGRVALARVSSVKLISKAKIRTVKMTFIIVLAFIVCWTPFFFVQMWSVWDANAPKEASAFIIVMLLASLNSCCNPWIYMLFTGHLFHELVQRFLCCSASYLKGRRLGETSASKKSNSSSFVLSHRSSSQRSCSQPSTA
How it was run: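 Intact CHO cells expressing human receptor incubated with [³H]oxytocin plus increasing compound concentrations; 10 µM oxytocin defines nonspecific binding. Ki obtained by non-linear regression of specific binding against compound concentration; values averaged from at least 2 independent duplicate experiments.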

Vasopressin V2 receptor = Vasopressin V2 receptor (Homo sapiens, UniProt P30518); test: Displacement of [3H]-AVP from human vasopressin V2 receptor expressed in CHO cell membranes
How it was run: (§1)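 Membranes from CHO cells expressing the human receptor incubated with [³H]AVP and increasing compound concentrations. Nonspecific binding defined with 10 µM lysine vasopressin. Specific binding plotted against compound concentration; affinity derived by non-linear regression. Mean of at least 2 independent experiments in duplicate.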

Vasopressin V1a receptor = Vasopressin V1a receptor (Homo sapiens, UniProt P37288); test: Displacement of [3H]-AVP from human vasopressin V1A receptor expressed in CHO cell membranes; how it was run: as §1
[3] = Lipophilicity, log D of the compound at pH 7.4; type: physicochemical; conditions: buffer
[4] = Solubility of the compound at pH 7.4; type: physicochemical; conditions: buffer
How it was run: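 Kinetic solubility measured at pH 7.4, reported in mg/L.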

Vasopressin V1b receptor [5] = target: T1, Vasopressin V1b receptor; test: Antagonist activity at human vasopressin V1B receptor expressed in CHO cells assessed as inhibition of AVP-induced calcium mobilisation by luciferase reporter gene assay; type: functional, cell-based

Sequence of 5-hydroxytryptamine receptor 6 (Homo sapiens) (P50406 whole entry): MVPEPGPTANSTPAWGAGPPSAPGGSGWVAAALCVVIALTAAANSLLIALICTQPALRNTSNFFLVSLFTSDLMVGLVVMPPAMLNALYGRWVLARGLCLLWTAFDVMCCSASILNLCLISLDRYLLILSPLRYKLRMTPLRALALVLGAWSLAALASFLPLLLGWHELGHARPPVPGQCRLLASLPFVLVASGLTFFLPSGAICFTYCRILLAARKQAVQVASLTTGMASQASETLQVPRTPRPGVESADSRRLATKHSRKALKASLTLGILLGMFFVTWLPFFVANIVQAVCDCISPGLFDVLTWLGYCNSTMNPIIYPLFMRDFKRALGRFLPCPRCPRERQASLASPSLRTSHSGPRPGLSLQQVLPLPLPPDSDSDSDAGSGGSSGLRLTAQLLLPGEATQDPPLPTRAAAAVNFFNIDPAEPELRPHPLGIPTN
Sequence of Vasopressin V1a receptor (P37288 whole entry): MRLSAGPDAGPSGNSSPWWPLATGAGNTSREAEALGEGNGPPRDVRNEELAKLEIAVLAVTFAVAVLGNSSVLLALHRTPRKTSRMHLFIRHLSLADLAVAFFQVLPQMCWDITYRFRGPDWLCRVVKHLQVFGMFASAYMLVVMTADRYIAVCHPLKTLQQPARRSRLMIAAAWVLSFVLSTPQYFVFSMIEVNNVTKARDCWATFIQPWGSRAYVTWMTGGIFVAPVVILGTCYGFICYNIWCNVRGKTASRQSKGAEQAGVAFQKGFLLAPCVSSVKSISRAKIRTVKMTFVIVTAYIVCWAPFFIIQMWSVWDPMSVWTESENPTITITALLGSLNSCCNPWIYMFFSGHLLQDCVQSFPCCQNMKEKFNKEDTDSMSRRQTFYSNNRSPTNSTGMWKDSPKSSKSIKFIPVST
Sequence of Vasopressin V2 receptor (P30518 whole entry): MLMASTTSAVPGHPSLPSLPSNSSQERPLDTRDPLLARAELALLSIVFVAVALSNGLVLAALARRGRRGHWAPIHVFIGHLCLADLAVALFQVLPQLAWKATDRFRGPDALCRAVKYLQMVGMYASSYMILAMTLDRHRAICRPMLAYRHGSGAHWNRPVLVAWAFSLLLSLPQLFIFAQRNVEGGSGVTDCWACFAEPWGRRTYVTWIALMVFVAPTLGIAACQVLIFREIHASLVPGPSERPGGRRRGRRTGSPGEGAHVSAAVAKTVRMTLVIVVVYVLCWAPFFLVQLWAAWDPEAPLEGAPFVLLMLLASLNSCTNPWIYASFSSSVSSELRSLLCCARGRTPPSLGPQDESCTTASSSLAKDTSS

With `COc1cc(C)c(S(=O)(=O)N[C@@H](Cc2ccccc2)C(=O)NCCCN2CCOCC2)c(C)c1C` the Ki (Vasopressin V1b receptor [1]) was 10000 nM.
Compound `COc1cc(C)c(S(=O)(=O)N[C@@H](Cc2ccccc2)C(=O)N(C)CCCN2CCN(C)CC2)c(C)c1C` has a Ki (Vasopressin V1b receptor [1]) of 1000 nM.
Work on `COc1ccc(S(=O)(=O)n2c(C)c(C(=O)N3CCCN(C)CC3)c3ccccc32)c(C)c1C` yielded a Ki (Vasopressin V1b receptor [1]) of 500 nM.
With `COc1ccc(S(=O)(=O)N2CC(C(=O)NCCCN3CCN(C)CC3)c3ccccc32)c(C)c1C` (centres undefined) the Ki (Vasopressin V1b receptor [1]) was 1200 nM and the Activity [2] was “Active”.
Compound `COc1ccc(S(=O)(=O)n2c(C)c(C(=O)N3CCCNCC3)c3cc(F)ccc32)c(C)c1C` has a Ki (Vasopressin V1b receptor [1]) of 310 nM.
For `COc1cc(C)c(S(=O)(=O)N[C@@H](Cc2ccccc2)C(=O)N2CCCN(C)CC2)c(C)c1C`, the Ki (Vasopressin V1b receptor [1]) was 3200 nM.
Compound `COc1cc(C)c(S(=O)(=O)N[C@@H](Cc2ccccc2)C(=O)NCCCN2CCC(C)CC2)c(C)c1C` has a Ki (Vasopressin V1b receptor [1]) of 2500 nM.
Compound `COc1ccc2c(c1)c(CC(=O)N1CCCNCC1)c(C)n2S(=O)(=O)c1ccc(OC)c(C)c1C` has a Ki (Oxytocin receptor) of 320 nM and a Ki (Vasopressin V1b receptor [1]) of 180 nM.
With `COc1cc(C)c(S(=O)(=O)N[C@@H](Cc2ccccc2)C(=O)NC(Cc2ccc3c(N)nccc3c2)C(=O)N2CCCCC2)c(C)c1C` (some centres undefined) the Ki (Vasopressin V1b receptor [1]) was 63 nM.
With `COc1cc(C)c(S(=O)(=O)N[C@@H](Cc2ccccc2)C(=O)N[C@@H](Cc2ccccc2)C(=O)N2CCCCC2)c(C)c1C` the Ki (Vasopressin V1b receptor [1]) was 630 nM.
For `COc1ccc(S(=O)(=O)n2c(C)c(CC(=O)N(C)CCc3ccccn3)c3cc(F)ccc32)c(C)c1C`, the Ki (Vasopressin V1b receptor [1]) was 260 nM.
Work on `COc1cc(C)c(S(=O)(=O)N[C@@H](Cc2ccccc2)C(=O)N[C@@H](Cc2ccc3ccccc3c2)C(=O)N2CCCCC2)c(C)c1C` (Mtr-Phe-[2Nal]-Piperidide) yielded a Ki (Vasopressin V1b receptor [1]) of over 10000 nM.
In the case of `COc1cc(C)c(S(=O)(=O)N[C@@H](Cc2ccccc2)C(=O)NCCCN2CCN(C)CC2)c(C)c1C`, the Ki (Vasopressin V1b receptor [1]) is reported as 250 nM.
In the case of `COc1cc(C)c(S(=O)(=O)N[C@@H](Cc2ccccc2)C(=O)NCC(=O)N2CCCCC2)c(C)c1C` (Mtr-Phe-Gly-Piperidide), the Ki (Vasopressin V1b receptor [1]) is reported as over 10000 nM.
For `COc1ccc(S(=O)(=O)n2c(C)c(CC(=O)NCCCN3CCN(C)CC3)c3cc(F)ccc32)c(C)c1C`, the Ki (Vasopressin V1b receptor [1]) was 430 nM.
Compound `COc1cc(C)c(S(=O)(=O)N[C@@H](Cc2ccccc2)C(=O)N[C@H](Cc2ccccc2)C(=O)N2CCCCC2)c(C)c1C` has a Ki (Vasopressin V1b receptor [1]) of over 10000 nM.
For `COc1ccc(S(=O)(=O)n2c(C)c(C(=O)N3CCCNCC3)c3cc(C)ccc32)c(C)c1C`, the Ki (Vasopressin V1b receptor [1]) was 790 nM.
With `COc1ccc(S(=O)(=O)n2c(C)c(C(=O)NCCCN3CCN(C)CC3)c3ccccc32)c(C)c1C` the Ki (Vasopressin V1b receptor [1]) was 560 nM.
With `COc1cc(C)c(S(=O)(=O)N[C@@H](Cc2ccccc2)C(=O)NCCN2CCN(C)CC2)c(C)c1C` the Ki (Vasopressin V1b receptor [1]) was 500 nM.
Work on `COc1ccc2c(c1)c(C(=O)N1CCCNCC1)c(C)n2S(=O)(=O)c1ccc(OC)c(C)c1C` yielded a Ki (Vasopressin V2 receptor) of over 10000 nM, a Ki (Vasopressin V1a receptor) of over 10000 nM and a Ki (Oxytocin receptor) of over 10000 nM. It also gave a Ki (Vasopressin V1b receptor [1]) of 190 nM, a logD [3] of 2 and a solubility [4] of 72 µg/mL (≈ 148 µM). It also gave an IC50 (Vasopressin V1b receptor [5]) of 371 nM.
Compound `COc1cc(C)c(S(=O)(=O)N[C@@H](Cc2ccccc2)C(=O)NCCCN(C)C)c(C)c1C` has a Ki (Vasopressin V1b receptor [1]) of 2000 nM.
